Screening results as filed in PubChem BioAssay.
HUVEC inhibit – human endothelial cell proliferation inhibition; 86,000 tested, 1.1% active; HUVEC proliferation, CellTiter-Glo luminescence, 72 h; active compounds read low; viability, % at 10 µM (by protocol);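 active = viability at or below 30%; inactive = viability above 30%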;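 note: 100% = median luminescence of DMSO-only cell control wells on each plate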
ERa SRC1 inh – blocks coactivator binding to human estrogen receptor alpha. TR-FRET ER-alpha LBD / SRC-1 peptide, estradiol-bound. P03372. 86,000 tested, 1.7% active. inhibition, % at 25.6 µM; in the data active = inhibition above about 50%;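 note: 0% = receptor plus peptide control and 100% = peptide only without receptor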
Target sequence (P03372 whole entry, looked up, the tested form may be a part): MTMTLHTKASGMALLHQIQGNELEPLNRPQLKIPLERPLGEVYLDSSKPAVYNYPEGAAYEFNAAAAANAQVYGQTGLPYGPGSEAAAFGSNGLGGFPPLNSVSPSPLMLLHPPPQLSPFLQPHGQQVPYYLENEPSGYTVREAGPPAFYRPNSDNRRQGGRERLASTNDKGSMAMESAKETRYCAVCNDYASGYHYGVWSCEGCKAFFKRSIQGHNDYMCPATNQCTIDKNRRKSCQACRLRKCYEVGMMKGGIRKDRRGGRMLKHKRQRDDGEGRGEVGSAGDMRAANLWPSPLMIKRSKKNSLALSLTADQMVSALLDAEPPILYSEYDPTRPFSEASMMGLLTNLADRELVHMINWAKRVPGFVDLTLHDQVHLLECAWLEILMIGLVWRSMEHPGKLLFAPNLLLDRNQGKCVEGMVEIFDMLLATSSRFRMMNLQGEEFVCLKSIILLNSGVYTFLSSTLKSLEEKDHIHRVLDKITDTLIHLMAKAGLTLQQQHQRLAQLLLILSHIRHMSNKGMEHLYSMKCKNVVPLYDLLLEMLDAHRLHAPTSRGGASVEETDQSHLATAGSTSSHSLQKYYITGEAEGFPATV
ERa SRC1 pot – ER-alpha (human) coactivator binding potentiation; TR-FRET ERalpha-LBD/SRC-Cy5 coactivator binding, 2 h; 100 = basal binding, no effect; 86,000 tested, 1.3% active; coactivator binding (% of control), % at 25.6 µM; in the data active = activity above about 200%;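 note: binding measured in presence of low estradiol as agonist stimulus; 0% = peptide alone without receptor and 100% = receptor with peptide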
H69AR inhibit – growth inhibitors of human H69AR lung tumor cells | H69AR lung tumor viability, ATP luminescence, 72 h; active compounds read low | viability, % at 10 µM | 85,000 tested, 6% active;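 active = viability at or below 40%; inactive = viability above 40%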;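 note: multidrug resistant small cell line overexpressing MRP-1 efflux transporter; 100% = mean luminescence of untreated control wells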
ERb coact inh – blocks coactivator binding to human estrogen receptor beta. TR-FRET ER-beta LBD / SRC1-Cy5 peptide binding; receptor agonist-loaded with 1 µM estradiol. inhibition, % at 25.6 µM. 86,000 tested, 1.3% active;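 active = compounds whose percent inhibition of the receptor-coactivator binding signal exceeds about 50% in the single-dose screen, limit read from the data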;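 note: 0% = receptor plus peptide wells without compound and 100% = peptide-only wells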
Lung fibro prol – blocks proliferation of human lung fibroblasts; 85,000 tested, 1.1% active; LL 47 human lung fibroblast viability, ATP luminescence; active compounds read low; AID 719; viability, % at 10 µM;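 active = viability at or below 50% in the single dose screen; inactive = viability above 50%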;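 note: compound exposure lasted 72 h before the ATP readout; 100% = median luminescence of untreated cell-only wells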
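Benchmarks: Cell-only wells, no compound | Test system: LL 47 human lung fibroblasts, passage 12 or lower | Input: 1,150 cells/well | Measured by: CellTiter-Glo luminescence measuring cellular ATP | Medium: IMEM, 15% FBS supplement | Schedule: Overnight attachment after seeding, then 72 h compound exposure at 37 °C | Doses: Compound addition at 0.1% DMSO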
Active calls of the source: *; nt = not tested or not shown; [ ] = dose if it differs, or a comment. The list is not random: actives were taken first. Their share in the collection is about 9.2%.

SMILES	HUVEC inhibit	ERa SRC1 inh	ERa SRC1 pot	H69AR inhibit	ERb coact inh	Lung fibro prol
COCCNC(=O)NC1(C(F)(F)F)Oc2ccc(Cl)cc2O1 (configuration not stated)	57	23	81	34*	27	63
Cc1ccc(C2NC(=O)NC(O)(C(F)(F)F)C2C(=O)c2ccccc2)o1 (configuration not stated)	99	-10	108	90	-7	91
CCCSc1nc(C)c2cc(C)cc(C)c2n1	104	1	82	95	-2	80
COc1cc2c(=O)n(Cc3ccccc3)c(=O)n(CC(=O)NCc3ccco3)c2cc1OC	94	37	349*[fluorescence artefact?]	87	4	103
CS(=O)(=O)N1CCN(C(=O)c2ccccc2F)CC1	100	10	98	95	16	106
CC(C)c1nc(SCc2c(F)cccc2Cl)c2c(=O)n(C)c(=O)n(C)c2n1	56	1	102	38*	-14	83
COc1ccc2c(c1)n([O-])c1c([n+]2=O)CCC1	91	20	65	97	51*	118
CCc1noc2c1/C(=N\O)CC(c1ccccc1)C2 (configuration not stated)	115	17	88	104	-2	111
CCOC(=O)CC(=O)CSc1nc2c(cc1C#N)CCC2	76	-11	109	35*	2	101
COc1ccc(Br)cc1C(=O)Nc1cc(C)cc(C)c1	101	-1	118	98	12	96
CCOC(=O)c1c(C)[nH]c(C(=O)COC(=O)c2ccccc2NC(=O)c2ccco2)c1C	65	9	134	18*	11	100
O=C1C=C(NCc2ccc(Cl)c(Cl)c2)C2(CCCCC2)O1	94	-4	93	103	-4	93
COc1ccc(CNC(=O)CSc2nc(-c3ccccc3)cc(-c3cccs3)c2C#N)cc1	57	10	147	78	4	99
Cc1ccccc1OCCCN1C(=O)C(=O)c2cccc(C)c21	74	14	94	17*	21	81
COc1cc(C2Nc3ccc4ncccc4c3C3=C2C(=O)CCC3)ccc1O (configuration not stated)	64	17	94	28*	14	70
CCOC(=O)Cc1csc(NC(=O)CC)n1	90	-1	121	109	-2	77
O=C(CCN1CCN(CCC(=O)c2ccccc2)CC1)c1ccccc1	96	-3	116	1.2*	-5	93
O=C(CCOc1ccccc1)NCC(c1ccco1)N1CCCCC1 (configuration not stated)	88	-4	114	93	2	96
CCN(CC)c1ccc2cc(-c3nnc(-c4ccccc4)o3)c(=O)oc2c1	57	48	194	22*	32	72
CCOC(=O)c1ccccc1OCc1cc(/C=N/n2cncn2)ccc1OC	81	2	104	34*	0	99
CC(C)c1nc(SCC(=O)NCc2ccc3c(c2)OCO3)c2c(=O)n(C)c(=O)n(C)c2n1	59	12	97	75	11	87
Nc1ccc(-n2c(N)c(C(=O)NCc3ccc4c(c3)OCO4)c3nc4ccccc4nc32)cc1	83	79*[fluorescence artefact?]	15	61	33	89
O=S(=O)(NCCSc1ccccc1)c1cccs1	96	2	117	94	1	103
O=C(Nc1cccnc1)c1ccc(COc2ccccc2Cl)o1	45	5	76	60	-11	80
Cc1cccc2cc(CN(Cc3nnnn3C3CCCC3)C3CCCCC3)c(=O)[nH]c12	83	6	124	78	10	102
SMILES	HUVEC inhibit	ERa SRC1 inh	ERa SRC1 pot	H69AR inhibit	ERb coact inh	Lung fibro prol
Cc1cc(C)nc(N2CCCC(C(=O)Nc3cc(F)ccc3C)C2)n1 (configuration not stated)	96	12	114	91	-12	98
COc1ccc2[nH]c(=O)c(CN(Cc3cccs3)S(=O)(=O)c3cccc4nsnc34)cc2c1	74	-2	106	3.0*	-5	83
CCCCC(CC)CNC(=O)c1cccs1 (configuration not stated)	117	3	96	106	-4	102
CC1CCN(C(=O)COC(=O)[C@H](C)NS(=O)(=O)/C=C/c2ccccc2)CC1	96	1	103	105	-2	93
COc1cccc2cc(C(=O)N3CCc4ccccc4C3)c(=O)oc12	108	-8	98	89	-9	93
CCOC(=O)Cn1c(=N)n(CCOc2cccc(C)c2)c2ccccc21	97	-3	104	88	-5	93
CC(=O)N1C2CCCCC2S[C@H]2CCCCC21 (some centres not stated)	96	-9	115	90	1	96
O=S(=O)(CCOc1ccccc1)c1nc2ccccc2[nH]1	78	-1	121	0.3*	2	85
Cc1sc2nc(SCC(=O)Nc3c(C)n(C)n(-c4ccccc4)c3=O)n(C)c(=O)c2c1C	91	70*[fluorescence artefact?]	24	74	62*[fluorescence artefact?]	102
O=S1(=O)C=C(Sc2nc3ccccc3s2)c2ccccc21	12*	0	116	103	-2	3.1*
COc1ccc(-n2nc(C(=O)c3cccs3)cc(-c3nc4ccccc4[nH]3)c2=N)cc1	29*	46	72	1.4*	30	78
CC1CCCN(S(=O)(=O)c2ccc(S(=O)(=O)N3CCCN(Cc4ccccc4)C3)cc2)C1 (configuration not stated)	41	-2	132	31*	-4	85
COc1ccc(C2c3c(-c4ccccc4O)n[nH]c3C(=O)N2CCc2ccc(OC)c(OC)c2)cc1 (configuration not stated)	78	15	72	68	9	90
COCCN1C(=O)c2ccccc2C(C(=O)NCC2CCCO2)C1c1c[nH]c2ccccc12 (configuration not stated)	103	-5	109	90	-2	97
CC1(C)Cc2c(c(N3CCOCC3)nc3sc4c(=O)[nH]cnc4c23)CS1	65	30	83	43	55*[fluorescence artefact?]	93
COc1ccccc1NC(=O)Oc1ccc(NC(=O)c2ccco2)cc1	87	60*[fluorescence artefact?]	81	95	66*[fluorescence artefact?]	96
O=C(COC(=O)c1ccco1)Nc1ccc(Br)cc1	86	22	98	100	24	92
CCOC(=O)N1CCc2c(sc3c2C(=O)NC(c2ccccc2)N3)C1 (configuration not stated)	56	-53	91	32*	-25	61
COc1ccc(CCNC(=O)COC(=O)c2cnc(C)cn2)cc1	82	-6	101	99	-9	94
